The list is not random: actives were taken first. Their share in the collection is about 1.8%.
HSV replic up = enhancers of HSV replication in host cells, fold increase, host cell viability; HSV replication augmentation in cells; maximum fold increase; hit rate 0.005% among 220,000; AID 1956, 2009; in the data active = maximum fold increase above about 1.5; inconclusive = no clear call, values can overlap the other calls; tested in PC3 cells
Dynein transport = inhibitors of GR-EGFP nuclear translocation, primary screen, dynein cargo transport inhibitor project, imaging, high-content, 3617.4 mouse cells; z-score, hits read low; test concentration mostly 20 µM; stimulated with dexamethasone, 1 µM; stronger effect = lower value; hit rate 0.47% among 220,000;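 active = plate z-score of nuclear minus cytoplasmic receptor signal below a set negative limit, without overly bright fluorescence or cell loss, cut at about -3.5 in these data, passing the limit was not always enough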;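 note: z-score of nuclear minus cytoplasmic ring GR-EGFP intensity difference per well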
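Schedule: 48 h induction, then 1 h compound, then 30 min agonist, 37 °C. Buffer or medium: tetracycline-free induction medium containing charcoal-stripped FBS. Reagent: 1.0 µM final dexamethasone stimulus. Evaluation: nuclear versus cytoplasmic GR-EGFP signal, averaged per well. Signal: high-content fluorescence imaging after fixation.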
TNF necrop inh = inhibitors of TNF-alpha triggered necroptosis, primary screen, cell-based, Jurkat FADD-/-, single concentration; activation (protection from cell death), % at 10 µM; AID 463075, 2010; Jurkat FADD-/- TNF necroptosis rescue, ATP luminescence, 24 h; 0 = TNF only, 100 = no-TNF cells; hit rate 0.068% among 220,000;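 active = activation, meaning protection from cell death, of at least 50% relative to plate controls; inactive = activation below 50%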;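 note: necroptosis triggered by 40 ng/mL TNF-alpha added together with compound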
Autophagy mod = autophagy modulators in MEF cells, primary screen, imaging, high-content, MEF GFP-LC3; MEF GFP-LC3 puncta imaging; test concentration mostly 10 µM; calls only at 10 µM (by protocol); hit rate 0.98% among 190,000; AID 463193, 2010;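 active = percentage of spot-positive cells more than 3 SD above its plate mean, without a fluorescence outlier flag or 80% toxicity; inconclusive = no clear call, values can overlap the other calls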;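 note: spot-positive cell cutoff set from DMSO-treated cells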
L929 necroptosis = inhibitors of zVAD-triggered necroptosis, primary screen, L929 cells; viability rescue, % at 10 µM; hit rate 0.38% among 220,000; AID 1377, 2008; L929 zVAD necroptosis rescue, ATP luminescence, 24 h; with zVAD 60 µM;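 active = activation, scaled between plate controls, above about 75%, limit read from the data; inactive = activation under that limit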;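 note: 0% = zVAD with DMSO and 100% = DMSO alone without zVAD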
Furin inh = human furin inhibitors, primary screen, biochemical, fluorescence intensity; inhibition, % at 20 µM or 30 µM; purified furin, fluorogenic substrate cleavage; hit rate 0.061% among 220,000; in the data active = inhibition above about 25%
Dynein inh conf = dynein cargo transport inhibitors, GR-EGFP translocation, confirmation, imaging, high-content imaging, GR-EGFP cells; hit rate 69% among 1,000; calls only at 20 µM; 3617.4 GR-EGFP nuclear translocation imaging, dexamethasone-induced; shares compounds with Dynein transport; AID 463116, 2010;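 active = inhibition of receptor movement into the nucleus at or above a set limit in both runs, with normal cell brightness and cell count; inconclusive = limit reached in only one run, brightness and count normal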;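 note: dexamethasone at 1 µM final in well for 30 min; nuclear minus cytoplasmic GR-EGFP mean intensity difference in channel 2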
* hit, by the source's call; i = inactive; ? = inconclusive; · = no result shown; + = active, no number.

SMILES	HSV replic up	Dynein transport	TNF necrop inh	Autophagy mod	L929 necroptosis	Furin inh	Dynein inh conf
O=C(N/N=C/C=C/c1ccccc1)c1cnccn1	i	0.41	0	i	-1	-6	·
O=C(CN1CCN(Cc2ccccc2)CC1)NC(=O)NCc1ccco1	i	-0.45	0	i	0	0	·
CCOC(=O)C(=Cc1ccc(-n2ccnc2)cc1)C(=O)OCC	i	-5.6*	-9	i	0	-11	+
O=c1[nH]c2ccccc2nc1/C=C/c1ccc(F)cc1	i	-3	-4	i	67	-24	·
Cc1ccc(NS(=O)(=O)c2ccc(C(=O)OCC(=O)NCC3CCCO3)cc2)cc1 (stereo not given)	i	0.94	1	i	1	-22	·
O=C(c1[nH]ncc1-c1ccccc1)C1CO1 (stereo not given)	i	-0.91	-1	·	1	-16	·
CSc1ccc(CCNC(=O)c2cc(C)nn2-c2ccccc2)cc1	i	-0.71	0	·	-1	-26	·
COc1ccc(NC(=O)C(=O)N2N=C3CCCCC3C2(O)C(F)(F)F)cc1 (stereo not given)	i	-0.22	0	i	19	-24	·
COc1ccc(-n2c(-c3ccc(Br)cc3)c[n+]3c2CCc2ccccc2-3)cc1	i	-0.11	-12	i	·	-15	·
N#C/C(=C\c1ccccc1)C(=O)N(c1ccccn1)C1CCCCC1	i	-3.9*	-1	i	0	-23	i
COC(=O)c1ccc(-n2c(C)cc(C(=O)CCl)c2C)cc1	i	-5*	-5	i	-3	-23	+
Cn1ccnc1SCCNC(=O)CCc1nnc(CCc2ccccc2)o1	i	-1	-1	i	-1	-19	·
COc1ccc(C2=CC(=O)OC(C)(c3ccccc3)O2)cc1 (stereo not given)	i	-0.43	-1	i	1	-4	·
CCN(c1cccc(C)c1)S(=O)(=O)c1ccc2c3c(cccc13)C(=O)N2	i	0.81	-3	i	0	-5	·
OCCC1CN(Cc2cc(F)ccc2-n2cccn2)CCN1C1CCCC1 (stereo not given)	i	-0.14	1	·	0	-15	·
O=[N+]([O-])c1ccc(-n2nnnc2-c2ccccc2)c([N+](=O)[O-])c1	i	-6.6*	-10	i	-2	-15	+
O=C1C=CC(=O)N1c1ccc(O)cc1	i	-4	-26	·	-1	-11	i
CCCOC(=O)/C(=C\C=C\c1ccco1)NC(=O)c1ccccc1	i	-0.53	-1	i	0	3	·
Cc1nc(N2CCOCC2)nc(Oc2ccccc2)c1[N+](=O)[O-]	i	-0.13	-4	·	-1	-18	·
O=C(c1cccs1)n1nc(-c2ccccc2)nc1NCc1ccco1	i	-5.6*	-1	i	1	-9	i
Cc1[nH]c2ccccc2c1/C=N/Nc1ccc([N+](=O)[O-])cc1	?	-3.9	1	+	3	-11	i

High-throughput results: PubChem, several laboratories
